This note sets out measurements from ChEMBL document CHEMBL4138314, “Synthesis and Evaluation of N-Phenyl-3-sulfamoyl-benzamide Derivatives as Capsid Assembly Modulators Inhibiting Hepatitis B Virus (HBV)” (J Med Chem, 2018).

Data set [1] concerns Hepatitis B virus. Briefly: Induction of HBV capsid core protein CP149 aggregation assessed as large aberrant structure formation at 20 uM after 24 hrs by size exclusion chromatographic analysis. Put shortly:
(§1)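 Recombinant HBV core assembly domain (aa 1–149, Cp149) was incubated with compound at 20 µM for 24 h, with a no-compound control run in parallel. Size exclusion chromatography gave the ratio of Cp149 dimer AUC to aggregated Cp149 AUC.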

A short description of data set [2]: Drug metabolism in human liver microsomes at 1 uM after 15 mins by LC-MS/MS analysis. To be noted: read-out: Drug metabolism. The class given is ADME, microsome. Put shortly: (§2)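 Compound incubated 15 min with human or mouse liver microsomes; stability expressed as percent turnover (metabolised) at 15 min.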
In data set [3] the test system is Hepatitis B virus. The data set can be described thus: Induction of HBV capsid core protein CP149 aggregation assessed as ratio between area under the curve for observed amount of core dimer and area under the curve for aggregated core protein at 20 uM after 24 hrs by size exclusion chromatographic analysis. Put shortly: as §1
(In general: Size exclusion chromatography separates by hydrodynamic size, large species first.)

In data set [4] the test system is HBV genotype D. The data set can be described thus: Antiviral activity against HBV genotype D infected in human HepG2.2.15 cells assessed as inhibition of viral DNA level treated twice for 3 days measured after 6 days by real time PCR. As to conditions: for EC50: Hepatitis B virus; for Activity: hepatitis B virus genotype D. Format: functional, organism-based. For orientation: Quantitative PCR measures a nucleic acid by following its amplification.

The nature of data set [5]: Cytotoxicity against human HepG2 cells after 6 days by resazurin assay. The class given is cell-based. Background: Resazurin is reduced to fluorescent resorufin, in cell work by metabolically active cells.
Data set [6] in a line: Kinetic solubility of the compound at pH 7.4 after 4 hrs by UPLC-UV analysis. Format: physicochemical. As to conditions: buffer, read-out: Kinetic_solubility.
Data set [7] in a line: Drug metabolism in mouse liver microsomes at 1 uM after 15 mins by LC-MS/MS analysis. The class given is ADME, microsome. As to conditions: read-out: Drug metabolism. An outline of the steps:
as §2

Data set [8] deals with Core antigen (Hepatitis B virus) (UniProt Q03732). Briefly: Induction of HBV Maleimidyl BoDIPY-FL-labeled capsid Cp*150 mutant aggregation incubated for 30 mins measured every 10 secs for 30 mins by fluorescence quenching assay.
For data set [9], the system named is HBV genotype D. The data set can be described thus: Antiviral activity against HBV genotype D infected in chimeric mouse with humanized liver assessed as log reduction in viral DNA level in serum at 0.03 mg/kg, po qd for 28 days by RT-PCR method. The class given is functional, hepatitis B virus genotype D. Put shortly:
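HBV genotype D-infected chimeric mice with humanized liver (human hepatocyte replacement index ≥70%, judged by serum human albumin). Dosing was once daily for 28 days: test article 200 mg/kg s.c., entecavir 0.03 mg/kg oral as positive control, and oral saline as negative control. The read-out was serum HBV DNA (copies/mL), given as mean log change from baseline at day 29.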

A further data set relates to HepG2. The data set can be described thus: (§3) Cytotoxicity against human HepG2 cells after 4 to 6 days by resazurin assay. To be noted: hepg2. Format: cell-based.
The target of data set [10] is 5-hydroxytryptamine receptor 2B (Homo sapiens, UniProt P41595). The data set can be described thus: Antagonist activity at 5-HT2B (unknown origin). Format: functional. An outline of the steps: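 Receptor/ion channel/transporter panel of 80 targets screened at 10 µM, giving percent effect at 5-HT2B; follow-up 5-HT2B functional testing in agonist and antagonist modes, with antagonist IC50 determined.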

Data set [11] relates to Hepatitis B virus. Briefly: Antiviral activity against Hepatitis B virus infected in human HepG2.117 cells assessed as inhibition of viral DNA level after 3 days by real time PCR. The class given is functional, organism-based. As to conditions: HepG2.117, 72 h.
Data set [12] in a line: as §3. Format: cell-based. As to conditions: HepG2 cells.
A short description of data set [13]: Drug metabolism in human primary hepatocytes assessed as cleavage of N-phenylamide. Format: ADME, cell-based, Hepatocyte. An outline of the steps:
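Compound incubated with primary hepatocytes and checked for cleavage of the N-phenylamide bond.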

Data set [14] in a line: Cytotoxicity against human HepG2 cells after 4 days by resazurin assay. The class given is cell-based.

In brackets after ≈: the same amount, converted by molar mass. Activity calls are given as the source filed them. The calls are words filed in the database; no cut-off is given here.

Core antigen (Hepatitis B virus), sequence (Q03732 as listed by the source): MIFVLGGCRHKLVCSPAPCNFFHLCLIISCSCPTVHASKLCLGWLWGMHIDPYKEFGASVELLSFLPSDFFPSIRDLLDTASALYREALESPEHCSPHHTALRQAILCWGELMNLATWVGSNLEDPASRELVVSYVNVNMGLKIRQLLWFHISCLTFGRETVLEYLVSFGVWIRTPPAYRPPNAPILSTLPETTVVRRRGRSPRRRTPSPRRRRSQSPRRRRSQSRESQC
5-hydroxytryptamine receptor 2B, sequence (P41595 whole entry): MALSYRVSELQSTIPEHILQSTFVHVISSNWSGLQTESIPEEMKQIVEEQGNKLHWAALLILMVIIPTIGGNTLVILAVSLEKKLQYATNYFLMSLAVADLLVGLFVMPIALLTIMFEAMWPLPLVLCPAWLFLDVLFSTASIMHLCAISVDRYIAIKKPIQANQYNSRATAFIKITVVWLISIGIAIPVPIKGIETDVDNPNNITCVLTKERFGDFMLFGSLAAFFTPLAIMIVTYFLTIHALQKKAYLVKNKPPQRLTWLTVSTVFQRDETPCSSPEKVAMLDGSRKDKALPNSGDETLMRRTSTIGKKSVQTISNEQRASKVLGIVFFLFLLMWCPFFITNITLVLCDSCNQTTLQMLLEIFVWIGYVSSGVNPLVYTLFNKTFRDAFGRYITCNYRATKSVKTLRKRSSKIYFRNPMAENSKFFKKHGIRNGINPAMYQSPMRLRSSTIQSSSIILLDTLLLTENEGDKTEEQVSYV

The term EC50 denotes the concentration needed to bring the measured effect to its halfway point. As usually defined, the CC50 is the concentration at which the toxic effect on the cells reaches its halfway point. High values mean lower toxicity to the cells, low ones greater toxicity to the cells. For the compound `CCN(CC)S(=O)(=O)c1ccc(Cl)c(C(=O)Nc2ccccc2)c1`, the outcome in the data set on Hepatitis B virus [1] was inactive. Also, in [2], the metabolised at 0.25 h, 1 µM turned out to be 80%. In addition, the Ratio with Hepatitis B virus [3] turned out to be 0.7. Moreover, in the data set with HBV genotype D [4], the EC50 is 1040 nM and the Activity result is “Dose-dependent effect”. The compound also returned a CC50 at 144 h in data set [5] of over 25 µM.

`O=C(Nc1ccc(F)cc1)c1ccc(Cl)c(S(=O)(=O)N2CCCCCC2)c1`: in the data set on Hepatitis B virus [1], the result was inactive. Also, the metabolised at 0.25 h, 1 µM in [2] turned out to be 98%. Besides, in the data set on Hepatitis B virus [3], the Ratio was found to be 0.01. In the data set with HBV genotype D [4], the EC50 was 660 nM and the Activity result was “Dose-dependent effect”. Also, in data set [6], the solubility kinetic at 4 h is 1 µM (≈ 0.411 µg/mL). Also, in data set [5], the CC50 at 144 h came to 17 µM. In addition, the metabolised at 0.25 h, 1 µM in data set [7] stood at 100%. Besides, in [8], the result was Active.

Consider `C=C1[C@H](CO)[C@@H](O)C[C@@H]1n1cnc2c(=O)[nH]c(N)nc21.O` [ENTECAVIR], for which the “log(activity)” value in the data set on HBV genotype D [9] is reported as 3.03.

Usually EC20 stands for the concentration needed for an effect of 20%. For orientation: IC50 means the concentration that gives 50% inhibition. Regarding `CC(C)NS(=O)(=O)c1cccc(C(=O)Nc2ccc(F)c(F)c2)c1`, the metabolised at 0.25 h, 1 µM in data set [2] came to 18%; in data set [7], 60%. The results for the EC50 in the data set with HBV genotype D [4] and in the data set with Hepatitis B virus [11] were 210 nM and 400 nM, respectively. In the data set on HepG2, this compound had an EC20 of 1 µM. The same compound registered an IC50 in [10] of 230 nM. Besides, the solubility kinetic at 4 h in [6] is over 100 µM. The result in data set [8] was Active.

Consider `Cc1cc(NC(=O)c2cccc(S(=O)(=O)NC3(C)COC3)c2)ccc1F`, for which the metabolised at 0.25 h, 1 µM came to 7% in data set [2] and 65% in data set [7]. Moreover, the results for the EC50 in the data set with HBV genotype D [4] and in the data set with Hepatitis B virus [11] were 120 nM and 300 nM, respectively. In data set [12], this compound yielded a CC50 of 47.1 µM. Besides, the Drug metabolism result in data set [13] is listed as “Metabolite_Detected”. Further, in data set [6], the solubility kinetic at 4 h is over 100 µM. The outcome in [8] was Active.

Consider `O=C(Nc1ccccc1)c1cc(S(=O)(=O)N2CCCCC2)c(Cl)cc1Cl`, for which the outcome in the data set on Hepatitis B virus [1] was inactive. In addition, the metabolised at 0.25 h, 1 µM in [2] was 99%; in data set [7], 100%. Moreover, in the data set with Hepatitis B virus [3], the Ratio worked out at 0.2. In addition, the EC50 in the data set on HBV genotype D [4] was found to be 500 nM. In addition, the Activity result with HBV genotype D [4] is “Dose-dependent effect”. Besides, the solubility kinetic at 4 h in data set [6] turned out to be 2 µM (≈ 0.827 µg/mL). In data set [5], this compound returned a CC50 at 144 h of over 25 µM. The outcome in data set [8] was Active.

As for `O=C(Nc1ccccc1)c1cccc(S(=O)(=O)NC2CCCC2)c1`, the result in the data set with Hepatitis B virus [1] was inactive. Also, the metabolised at 0.25 h, 1 µM in data set [2] turned out to be 94%. Further, in the data set on Hepatitis B virus [3], the Ratio turned out to be 0.3. Besides, in the data set with HBV genotype D [4], the EC50 worked out at 600 nM and the Activity result is “Dose-dependent effect”. Also, the solubility kinetic at 4 h in [6] is 91 µM (≈ 31.3 µg/mL). This compound gave a half-maximal cytotoxic concentration (CC50) at 144 h in data set [5] of 27.2 µM. For the same compound, the metabolised at 0.25 h, 1 µM in [7] stood at 98%. Further, the outcome in [8] was Active.

Consider `Cc1cc(NC(=O)c2cccc(S(=O)(=O)NC(C)C)c2)ccc1F`, for which the values for the metabolised at 0.25 h, 1 µM in [2] and in [7] were 26% and 80%, respectively. The figures for the EC50 with HBV genotype D [4] and in the data set on Hepatitis B virus [11] were 70 nM and 150 nM, respectively. In addition, the CC50 in data set [12] amounted to 47.5 µM. The solubility kinetic at 4 h in [6] came to 41 µM (≈ 14.4 µg/mL). Besides, the result in data set [8] was Active.

With `O=C(Nc1ccccc1)c1ccc(F)c(S(=O)(=O)NC2CCCCC2)c1`, the metabolised at 0.25 h, 1 µM in data set [2] worked out at 100%. In the data set with HBV genotype D [4], the EC50 worked out at 2230 nM and the Activity entry was “Dose-dependent effect”. This compound also displayed a CC50 at 144 h in [5] of 16.4 µM.

For `Cc1c(F)ccc(NC(=O)c2cccc(S(=O)(=O)NC3(C)COC3)c2)c1C`, the metabolised at 0.25 h, 1 µM in [2] was found to be 0%; in data set [7], 77%. Also, the results for the EC50 with HBV genotype D [4] and in the data set with Hepatitis B virus [11] were 2740 nM and 1650 nM, respectively. Further, the CC50 in data set [12] is over 25 µM. Further, in [6], the solubility kinetic at 4 h was over 100 µM.

With `O=C(Nc1ccc(F)cc1)c1cccc(C(=O)NC2CCCCC2)c1`, the results for the metabolised at 0.25 h, 1 µM in data set [2] and in [7] were 56% and 93%, respectively. Besides, the Ratio in the data set with Hepatitis B virus [3] stood at 6.4. Moreover, the EC50 is over 100000 nM in the data set with HBV genotype D [4] and over 25000 nM in the data set with Hepatitis B virus [11]. This compound returned an IC50 in [10] of 90 nM. Also, the solubility kinetic at 4 h in data set [6] was under 0.4 µM. In [14], the cytotoxic concentration (CC50) at 96 h is over 100 µM.

As to `CC(C)NS(=O)(=O)c1cccc(C(=O)Nc2ccc(F)c(C3CC3)c2)c1`, the metabolised at 0.25 h, 1 µM was 27% in data set [2] and 61% in data set [7]. In addition, the concentration giving a half-maximal response (EC50) with HBV genotype D [4] turned out to be 320 nM; with Hepatitis B virus [11], 910 nM. Moreover, the CC50 in data set [12] amounted to 35.2 µM. For the same compound, in [6], the solubility kinetic at 4 h came to 31 µM (≈ 11.7 µg/mL).

On to `Cc1ccccc1NC(=O)c1cccc(S(=O)(=O)NC2CCCCC2)c1`, for which, in [2], the metabolised at 0.25 h, 1 µM turned out to be 86%. In addition, the half-maximal effective concentration (EC50) with HBV genotype D [4] was 4180 nM. In data set [5], this compound had a CC50 at 144 h of over 25 µM.

Consider `Cc1cc(NC(=O)c2cccc(S(=O)(=O)N[C@H]3CCOC3)c2)c(F)cc1F`, for which the metabolised at 0.25 h, 1 µM in [2] worked out at 17%; in data set [7], 69%. Moreover, the EC50 in the data set on HBV genotype D [4] worked out at 2220 nM; with Hepatitis B virus [11], 3300 nM. Besides, in data set [12], the CC50 was over 25 µM. Also, the solubility kinetic at 4 h in data set [6] was over 100 µM.

For `Cc1c(F)ccc(NC(=O)c2cccc(S(=O)(=O)N[C@H]3CCOC3)c2)c1F`, the metabolised at 0.25 h, 1 µM was determined as 25% in data set [2] and 66% in [7]. Besides, the EC50 was 290 nM in the data set with HBV genotype D [4] and 780 nM in the data set with Hepatitis B virus [11]. This compound registered a CC50 in [12] of over 25 µM. Moreover, the solubility kinetic at 4 h in data set [6] is over 100 µM.
